According to ChEMBL document CHEMBL1123142, “1,2,4-Triazolo[4,3-a]quinoxaline-1,4-diones as antiallergic agents” (J Med Chem, 1985):
“And” between values parts separate entries of the source, which are not always exact repeats. Equal values may be shown once.

Experiments:
[1] = organism: Rattus norvegicus; test: Concentration required to inhibit Antigen-induced release of Histamine from rat mast cells at 100 uM; assay type: functional; settings: Mast cell
[2] = organism: Rattus norvegicus; test: Concentration required to inhibit Antigen-induced release of Histamine from rat mast cells; assay type: functional, cell-based; settings: read-out: I50
[3] = test system: Rattus norvegicus; test: Percent inhibitory activity in rat passive cutaneous anaphylaxis test at a dose of 25 mg/kg administered perorally; assay type: functional; settings: for inhibition in vivo at 25 mg/kg: Rattus norvegicus, po; for Inhibition: route oral, 25 mg/kg
Method in brief: (§1)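 Rats immunized i.m. with ovalbumin plus aluminum hydroxide, plus B. pertussis i.p., gave IgE antiovalbumin serum. Naive male Sprague-Dawley rats were sensitized intradermally at dorsal sites (1:20), with 48 h latency. Compound was given orally in 1% methylcellulose, 10 min before i.v. challenge with 4 mg ovalbumin in 1% Evans blue. Blued wheal areas were read at 30 min. Groups of 4–8; mean ± SE, Student's t test.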

[4] = test system: Rattus norvegicus; test: Effective dose against IgE-mediated cutaneous anaphylaxis in the rat after peroral administration; assay type: functional; settings: po; method in brief: as §1
[5] = test system: Rattus norvegicus; test: Percent inhibitory activity in rat passive cutaneous anaphylaxis test at a dose of 25 mg/kg, ip; assay type: functional; settings: route intraperitoneal
[6] = test system: Rattus norvegicus; test: Percent inhibitory activity in rat passive cutaneous anaphylaxis test at a dose of 10 mg/kg administered perorally; assay type: functional; settings: route oral; method in brief: as §1
[7] = test system: Rattus norvegicus; test: Effective dose against IgE-mediated cutaneous anaphylaxis in the rat after ip administration; assay type: functional

Row | IC50 [2] | SMILES | inhibition in vivo at 25 mg/kg [3] | other results
1 |  | COC(=O)n1nc2c(=O)n(C)c3ccccc3n2c1=O |  | inhibition at 100 µM [1]: 30%
2 | 3 µM | COc1ccc2c(c1)n(C)c(=O)c1nnc(O)n12 | 10% | 
3 | 0.4 µM | CCCn1c(=O)c2nnc(O)n2c2ccc(Cl)cc21 | 53% | ED50 [4]: 3 mg/kg
4 | 6 µM | Cc1ccc2c(c1)n(C)c(=O)c1nnc(O)n12 | 18% | 
5 | 10 µM | Cn1c(=O)c2nnc(O)n2c2ccc(Cl)cc21 | 22% | ED50 [4]: > 125 mg/kg
6 | 43 µM | CC(=O)n1nc2c(=O)n(C)c3cc(C)c(C)cc3n2c1=O | 26% | 
7 | 0.4 µM | Cn1c(=O)c2nnc(O)n2c2cc(Cl)ccc21 | 42% | 
8 |  | Oc1nc2ccccc2n2c(O)nnc12 | 40% | inhibition at 100 µM [1]: 20%
9 |  | CCCn1c(=O)c2nn(CC(=O)OCC)c(=O)n2c2ccc(Cl)cc21 |  | inhibition at 100 µM [1]: 20%; inhibition in vivo at 25 mg/kg [5]: 14%
10 | 40 µM | Cn1c(=O)c2nnc(O)n2c2ccccc21 | 38% | ED50 [4]: 6 mg/kg; inhibition in vivo at 10 mg/kg [6]: 56%
11 | 1 µM | CCCn1c(=O)c2nn(C(=O)/C=C/c3ccccc3)c(=O)n2c2ccc(Cl)cc21 | 38% | ED50 [4]: > 100 mg/kg
12 | 35 µM | COc1cc2c(c(Cl)c1OC)n(C)c(=O)c1nnc(O)n12 | 27% | 
13 |  | Cn1c(=O)c2nnc(O)n2c2ccc(O)cc21 | 20% | inhibition at 100 µM [1]: 29%
14 |  | C=CCn1nc2c(=O)n(CCC)c3cc(Cl)ccc3n2c1=O |  | inhibition at 100 µM [1]: 20%
15 | 25 µM | CC(=O)n1nc2c(=O)n(C)c3ccccc3n2c1=O |  | Inhibition [3]: 27% and 63%
16 | 0.1 µM | CCCn1c(=O)c2nn(C(C)=O)c(=O)n2c2ccc(Cl)cc21 |  | inhibition in vivo at 25 mg/kg [5]: 42%
17 | 1 µM | CC(=O)c1ccc2c(c1)n(C)c(=O)c1nnc(O)n12 | 49% | 
18 | 12 µM | Cc1cc2c(cc1C)n1c(O)nnc1c(=O)n2C |  | 
19 | 1 µM | CCCn1c(=O)c2nn(C)c(=O)n2c2ccc(Cl)cc21 |  | ED50 [4]: > 100 mg/kg
20 |  | Cn1c(=O)c2nn(S(C)(=O)=O)c(=O)n2c2ccccc21 | 25% | inhibition at 100 µM [1]: 2%
21 | 10 µM | CC(=O)n1nc2c(=O)n(C(C)=O)c3ccccc3n2c1=O | 36% | 
22 | 17 µM | Cc1cccc2c1n(C)c(=O)c1nnc(O)n12 | 35% | Inhibition [3]: 53%
23 | 8 µM | CCCn1c(=O)c2nnc(O)n2c2ccccc21 | 58% | ED50 [4]: 3 mg/kg; inhibition in vivo at 10 mg/kg [6]: 84%
24 | 1 µM | Cn1c(=O)c2nnc(O)n2c2ccc(C(F)(F)F)cc21 | 52% | Inhibition [3]: 69%; ED50 [4]: 12 mg/kg
25 |  | Cn1nc2c(=O)n(C)c3ccccc3n2c1=O | 0% | inhibition at 100 µM [1]: 30%
26 |  | O=C([O-])c1cc(=O)c2c(OCC(O)COc3cccc4oc(C(=O)[O-])cc(=O)c34)cccc2o1.[Na+].[Na+] [CROMOLYN SODIUM] |  | ED50 [7]: 6 mg/kg
